Experimental data as given in ChEMBL document CHEMBL1157166, “Synthesis, antimalarial activity, structure-activity relationship analysis of thieno-[3,2-b]benzothiazine S,S-dioxide analogs” (2008).

Tests used:
Format in all cases: functional
[1] = biological target: T1, Histidine-rich protein PFHRP-II (Plasmodium falciparum) (UniProt P05227); test: Inhibition of beta-hematin formation using synthetic hemin chloride; parameters: concentration or dose not given beside the values; settings: concentration not given here
T1 sequence (whole entry): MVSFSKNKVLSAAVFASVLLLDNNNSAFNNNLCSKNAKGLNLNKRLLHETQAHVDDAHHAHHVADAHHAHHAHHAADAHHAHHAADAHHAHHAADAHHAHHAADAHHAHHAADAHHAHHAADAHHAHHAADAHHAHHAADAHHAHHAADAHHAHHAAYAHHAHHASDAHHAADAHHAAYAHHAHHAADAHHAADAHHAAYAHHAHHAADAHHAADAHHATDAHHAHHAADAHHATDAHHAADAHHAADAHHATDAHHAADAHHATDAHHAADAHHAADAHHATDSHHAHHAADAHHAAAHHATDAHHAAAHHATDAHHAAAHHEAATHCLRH
Procedure, shortened: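 Hemin chloride (4 mM in DMSO) was mixed in triplicate with compound in DMSO (50–5 mM as added); water or DMSO served as controls. Acetate buffer (0.2 M, pH 4.4) was added, then incubated at 37 °C for 48 h and centrifuged. The pellet was washed with DMSO, dissolved in 0.2 N NaOH and diluted 1:2 in 0.1 N NaOH. A405 was read and expressed as % inhibition of β-hematin formation.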

Plasmodium berghei [2] = test: Antiparasitic activity as reduced parasitaemia against chloroquine-sensitive Plasmodium berghei ANKA infected NIH mice (Mus musculus) at 20 mg/kg intraperitoneal dose at day 4; parameters: scale not given: the % may be the effect or the level left
Procedure, shortened: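 Four-day suppressive test in NIH mice (18–22 g) infected ip with 1 × 10⁷ P. berghei. Dosing began 2 h post-infection: 20 mg/kg ip once daily for 4 days, from a 0.1 M DMSO stock diluted in 2% saline–Tween 20. Chloroquine at 25 mg/kg was the positive control. Day-4 parasitemia was read from Giemsa smears as a percentage versus saline-treated controls.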

Plasmodium berghei [3] = test: Antiparasitic activity as survival days against chloroquine-sensitive Plasmodium berghei ANKA infected NIH mice (Mus musculus) at 20 mg/kg intraperitoneal dose
Procedure, shortened: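 NIH mice (18–22 g) infected ip with 1 × 10⁷ P. berghei parasites; dosing started 2 h post-infection. Compound dissolved in DMSO (0.1 M stock), diluted in 2% Saline–Tween 20, given ip at 20 mg/kg once daily for 4 days. Chloroquine 25 mg/kg as positive control; saline-treated mice as untreated controls. Survival time after infection recorded versus control mice.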

Plasmodium berghei [4] = test: Antiparasitic activity against Plasmodium berghei ANKA infected BALB/c mice (Mus musculus) after 18 hrs as reduced hemoglobin proteolysis
Procedure, shortened: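 Parasite extract: blood from P. berghei ANKA-infected mice (30–70% parasitemia); erythrocytes washed and lysed, then freed parasites freeze–thawed three times. Native mouse hemoglobin was incubated with extract, GSH and 0.2 M acetate buffer pH 5.4, with compound in DMSO, at 37 °C for 18 h. Leupeptin, pepstatin and chloroquine were references. Digestion was judged visually from the 14.4 kDa globin band on SDS–PAGE.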

inhibition [1] | Structure (SMILES) | Activity (Plasmodium berghei [2]) | Survival (Plasmodium berghei [3]) | inhibition (INH) (Plasmodium berghei [4])
< 5% | CCOC(=O)c1sc2c(c1N)S(=O)(=O)c1cc(Cl)ccc1N2c1cccc(OC)c1 | – | – | 0%
< 5% | CCOC(=O)c1sc2c(c1N)S(=O)(=O)c1cc(Cl)ccc1N2c1ccc(Cl)cc1 | – | – | 0%
– | CCN(CC)CCCC(C)Nc1ccnc2cc(Cl)ccc12 (stereo not drawn) [CHLOROQUINE] | 1.31% | 30 days | 24.12%
< 5% | CCOC(=O)c1sc2c(c1N)S(=O)(=O)c1ccc(Cl)cc1N2c1cccc(Cl)c1 | – | – | 0%
< 5% | CCOC(=O)c1sc2c(c1N)S(=O)(=O)c1cc(Cl)ccc1N2c1ccc(C)cc1 | – | – | 0%
< 5% | CCOC(=O)c1sc2c(c1N)S(=O)(=O)c1ccc(Cl)cc1N2c1ccc(Cl)c(Cl)c1 | – | – | <5%
< 5% | CCOC(=O)c1sc2c(c1N)S(=O)(=O)c1cc(Cl)ccc1N2c1ccccc1C | – | – | 0%
< 5% | CCOC(=O)c1sc2c(c1N)S(=O)(=O)c1cc(Cl)ccc1N2c1ccccc1 | – | – | 0%
– | CC(C)CC(=O)N[C@H](C(=O)N[C@H](C(=O)N[C@@H](CC(C)C)[C@@H](O)CC(=O)N[C@@H](C)C(=O)N[C@@H](CC(C)C)[C@@H](O)CC(=O)O)C(C)C)C(C)C [PEPSTATIN] | – | – | 92.94%
< 5% | CCOC(=O)c1sc2c(c1N)S(=O)(=O)c1cc(Cl)ccc1N2c1cc(C)ccc1C | – | – | 0%
< 5% | CCOC(=O)c1sc2c(c1N)S(=O)(=O)c1cc(Cl)ccc1N2c1ccc(OC)cc1 | – | – | 0%
< 5% | CCOC(=O)c1sc2c(c1N)S(=O)(=O)c1cc(Cl)ccc1N2c1cccc(Cl)c1 | – | – | 0%
– | CC(=O)N[C@@H](CC(C)C)C(=O)N[C@@H](CC(C)C)C(=O)N[C@H](C=O)CCCNC(=N)N [LEUPEPTIN] | – | – | 89.06%
< 5% | CCOC(=O)c1sc2c(c1N)S(=O)(=O)c1ccc(Cl)cc1N2c1ccc(Cl)cc1 | – | – | 0%
< 5% | CCOC(=O)c1sc2c(c1N)S(=O)(=O)c1cc(Cl)ccc1N2c1ccc(Cl)c(Cl)c1 | – | – | 0%

Structure (SMILES) | inhibition [1] | Activity (Plasmodium berghei [2]) | Survival (Plasmodium berghei [3]) | inhibition (INH) (Plasmodium berghei [4])
CCOC(=O)c1sc2c(c1N)S(=O)(=O)c1ccc(Cl)cc1N2c1ccc(C)cc1 | < 5% | 15.7% | 10.8 days | 64.98%
CCOC(=O)c1sc2c(c1N)S(=O)(=O)c1ccc(Cl)cc1N2c1ccc(OC)cc1 | < 5% | 11.21% | 11.6 days | 37.01%
CCOC(=O)c1sc2c(c1N)S(=O)(=O)c1ccc(Cl)cc1N2c1ccccc1C | < 5% | 8.7% | 15.5 days | 74.36%
CCOC(=O)c1sc2c(c1N)S(=O)(=O)c1ccc(Cl)cc1N2c1ccccc1 | < 5% | 9.75% | 13 days | 78.17%
CCOC(=O)c1sc2c(c1N)S(=O)(=O)c1ccc(Cl)cc1N2c1cc(C)ccc1C | < 5% | 9.4% | 11.42 days | 76.81%
CCOC(=O)c1sc2c(c1N)S(=O)(=O)c1ccc(Cl)cc1N2c1cccc(OC)c1 | < 5% | 11.6% | 12.16 days | 55.96%
